Source: ChEMBL document CHEMBL1153293, “Discovery and optimization of piperidyl benzamide derivatives as a novel class of 11beta-HSD1 inhibitors” (Bioorg Med Chem Lett, 2009)

Molecular target: T1, 11-beta-hydroxysteroid dehydrogenase 1 (Homo sapiens, UniProt P28845)
Test: Inhibition of human recombinant 11beta-HSD1 expressed HEK293 cells by scintillation proximity assay in presence of human serum albumin
Assay type: cell-based
Details: not given

T1 sequence (P28845 whole entry): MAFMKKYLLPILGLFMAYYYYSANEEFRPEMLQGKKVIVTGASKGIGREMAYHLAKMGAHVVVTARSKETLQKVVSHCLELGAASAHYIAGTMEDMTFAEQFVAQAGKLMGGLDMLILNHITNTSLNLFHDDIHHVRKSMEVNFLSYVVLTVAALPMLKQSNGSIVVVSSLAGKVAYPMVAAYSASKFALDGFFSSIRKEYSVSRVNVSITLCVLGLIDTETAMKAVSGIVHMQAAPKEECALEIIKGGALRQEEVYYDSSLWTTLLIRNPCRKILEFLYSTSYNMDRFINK

| IC50 [nM] | Compound |
| --- | --- |
| 130 | C[C@](O)(c1ccc(C(=O)N(C2CC2)[C@H]2CC[C@@H](CCC#N)CC2)cc1)C(F)(F)F |

Tested on: not listed separately
Test: Clearance in rat at 0.50 mg/kg, iv
Assay type: ADME, organism-based
Design: dose 0.5 mg/kg, route intravenous
Details: in vivo, 0.5 mg/kg
Procedure, shortened: (§1)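 Rats received each compound both iv (0.39, 0.50 or 0.51 mg/kg, depending on compound) and orally at 2.0 mg/kg. Plasma clearance was taken from the iv arm and oral bioavailability (%F) from the po dose.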

| clearance [mL/min/kg] | Compound |
| --- | --- |
| 14.8 | C[C@](O)(c1ccc(C(=O)N(C2CC2)C2CCN(CC3(C(N)=O)CC3)CC2)cc1)C(F)(F)F |

Tested on: not listed separately
Test: Clearance in rat at 0.39 mg/kg, iv
Assay type: ADME, organism-based
Design: dose 0.39 mg/kg, route intravenous
Details: in vivo
Procedure, shortened: as §1

| clearance [mL/min/kg] | Compound |
| --- | --- |
| 21.7 | CC(C)(C[C@H]1CC[C@H](N(C(=O)c2ccc([C@](C)(O)C(F)(F)F)cc2)C2CC2)CC1)C(N)=O |

Molecular target: T2, Nuclear receptor subfamily 1 group I member 2 (Homo sapiens, UniProt O75469)
T2 sequence (O75469 whole entry): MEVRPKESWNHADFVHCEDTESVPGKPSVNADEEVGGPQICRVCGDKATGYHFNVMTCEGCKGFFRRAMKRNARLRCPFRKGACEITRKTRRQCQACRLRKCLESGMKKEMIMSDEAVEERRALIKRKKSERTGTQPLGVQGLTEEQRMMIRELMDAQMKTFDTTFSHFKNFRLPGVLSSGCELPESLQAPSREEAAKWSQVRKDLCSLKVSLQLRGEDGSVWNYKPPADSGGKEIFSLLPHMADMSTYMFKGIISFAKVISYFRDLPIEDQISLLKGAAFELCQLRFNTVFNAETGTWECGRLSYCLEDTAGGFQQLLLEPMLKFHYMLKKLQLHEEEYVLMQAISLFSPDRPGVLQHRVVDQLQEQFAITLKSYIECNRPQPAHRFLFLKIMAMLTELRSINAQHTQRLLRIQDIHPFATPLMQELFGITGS
Test: Activity at human PXR receptor transfected in human HepG2 cells assessed as receptor activation at 2 uM by luciferase based reporter gene assay relative to rifampin
Assay type: cell-based
Details: hepg2, 2 µM
Procedure, shortened: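 HepG2 cells transfected with human PXR cDNA and a luciferase reporter construct driven by the CYP3A4 gene. Cells were exposed to test article, and luciferase activity was read by chemiluminescence. Rifampin at 10 µM served as the positive control.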

| Compound | Activity [%] |
| --- | --- |
| C[C@@](O)(c1ccc(C(=O)N(C2CC2)[C@H]2CC[C@@H](CCC(N)=O)CC2)cc1)C(F)(F)F | 100 |
| C[C@@](O)(c1ccc(C(=O)N(C2CC2)[C@H]2CC[C@@H](CC#N)CC2)cc1)C(F)(F)F | 74 |
| C[C@](O)(c1ccc(C(=O)N(C2CC2)C2CCN(CC3(C(N)=O)CC3)CC2)cc1)C(F)(F)F | 4 |
| CC(C)(C[C@H]1CC[C@H](N(C(=O)c2ccc([C@](C)(O)C(F)(F)F)cc2)C2CC2)CC1)C(N)=O | 4 |

The next lines start with the values.

| Activity [%] | Compound |
| --- | --- |
| 60 | C[C@](O)(c1ccc(C(=O)N(C2CC2)[C@H]2CC[C@H](CC3(C#N)CC3)CC2)cc1)C(F)(F)F |
| 30 | C[C@](O)(c1ccc(C(=O)N(C2CC2)[C@H]2CC[C@H](CCC#N)CC2)cc1)C(F)(F)F |
| 56 | C[C@](O)(c1ccc(C(=O)N(C2CC2)[C@H]2CC[C@@H](CCC#N)CC2)cc1)C(F)(F)F |

Tested on: not listed separately
Test: Fraction unbound in rat plasma
Assay type: ADME, cell-free
Details: not given
Procedure, shortened: (§2)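 Unbound fraction (fu) in plasma was measured with a 4 h ultracentrifugation protocol, with samples analyzed by mass spectrometry.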

| fraction unbound | Compound |
| --- | --- |
| 0.2 | C[C@](O)(c1ccc(C(=O)N(C2CC2)C2CCN(CC3(C(N)=O)CC3)CC2)cc1)C(F)(F)F |

Tested on: not listed separately
Test: Fraction unbound in human plasma
Assay type: ADME, cell-free
Details: not given
Procedure, shortened: as §2

| fraction unbound | Compound |
| --- | --- |
| 0.48 | C[C@](O)(c1ccc(C(=O)N(C2CC2)C2CCN(CC3(C(N)=O)CC3)CC2)cc1)C(F)(F)F |

Tested on: not listed separately
Test: Metabolic stability in human hepatocyte assessed as compound remaining after 90 mins
Assay type: ADME, cell-based
Details: hepatocytes, read-out: Stability

| remaining at 1.5 h [%] | Compound |
| --- | --- |
| > 90 | C[C@](O)(c1ccc(C(=O)N(C2CC2)C2CCN(CC3(C(N)=O)CC3)CC2)cc1)C(F)(F)F |
| 84 | CC(C)(C[C@H]1CC[C@H](N(C(=O)c2ccc([C@](C)(O)C(F)(F)F)cc2)C2CC2)CC1)C(N)=O |

Tested on: not listed separately
Test: Metabolic stability in human liver microsome assessed as compound remaining after 30 mins
Assay type: ADME
Details: liver microsomes, read-out: Stability

| Compound | remaining at 0.5 h [%] |
| --- | --- |
| C[C@@](O)(c1ccc(C(=O)N(C2CC2)[C@H]2CC[C@@H](CCC(N)=O)CC2)cc1)C(F)(F)F | > 90 |
| C[C@@](O)(c1ccc(C(=O)N(C2CC2)[C@H]2CC[C@@H](CC#N)CC2)cc1)C(F)(F)F | 70 |
| C[C@](O)(c1ccc(C(=O)N(C2CC2)C2CCN(CC3(C(N)=O)CC3)CC2)cc1)C(F)(F)F | > 90 |
| CC(C)(C[C@H]1CC[C@H](N(C(=O)c2ccc([C@](C)(O)C(F)(F)F)cc2)C2CC2)CC1)C(N)=O | > 90 |

The remaining lines, values ahead:

| remaining at 0.5 h [%] | Compound |
| --- | --- |
| > 90 | C[C@](O)(c1ccc(C(=O)N(C2CC2)[C@H]2CC[C@H](CC3(C#N)CC3)CC2)cc1)C(F)(F)F |
| > 90 | C[C@](O)(c1ccc(C(=O)N(C2CC2)[C@H]2CC[C@H](CCC#N)CC2)cc1)C(F)(F)F |
| 64 | C[C@](O)(c1ccc(C(=O)N(C2CC2)[C@H]2CC[C@@H](CCC#N)CC2)cc1)C(F)(F)F |

Molecular target: T1, 11-beta-hydroxysteroid dehydrogenase 1
Test: Inhibition of human recombinant 11beta-HSD1 expressed HEK293 cells by scintillation proximity assay
Assay type: cell-based
Details: not given

| IC50 [nM] | Compound |
| --- | --- |
| 10 | C[C@](O)(c1ccc(C(=O)N(C2CC2)[C@H]2CC[C@@H](CCC#N)CC2)cc1)C(F)(F)F |

Molecular target: T1, 11-beta-hydroxysteroid dehydrogenase 1
Test: Inhibition of human recombinant 11beta-HSD1 expressed in baculovirus system by scintillation proximity assay
Details: not given

| IC50 [nM] | Compound |
| --- | --- |
| 2.8 | C[C@](O)(c1ccc(C(=O)N(C2CC2)[C@H]2CC[C@@H](CCC#N)CC2)cc1)C(F)(F)F |

Tested on: HeLa
Test: Cytotoxicity against human HeLa cells
Assay type: functional, cell-based
Details: not given

| Compound | IC50 [µM] |
| --- | --- |
| C[C@](O)(c1ccc(C(=O)N(C2CC2)[C@H]2CC[C@H](CC3(C#N)CC3)CC2)cc1)C(F)(F)F | 4 |
| C[C@@](O)(c1ccc(C(=O)N(C2CC2)[C@H]2CC[C@@H](CCC(N)=O)CC2)cc1)C(F)(F)F | > 10 |
| C[C@](O)(c1ccc(C(=O)N(C2CC2)[C@H]2CC[C@H](CCC#N)CC2)cc1)C(F)(F)F | > 10 |
| C[C@](O)(c1ccc(C(=O)N(C2CC2)[C@H]2CC[C@@H](CCC#N)CC2)cc1)C(F)(F)F | > 10 |
| C[C@](O)(c1ccc(C(=O)N(C2CC2)C2CCN(CC3(C(N)=O)CC3)CC2)cc1)C(F)(F)F | > 10 |
| CC(C)(C[C@H]1CC[C@H](N(C(=O)c2ccc([C@](C)(O)C(F)(F)F)cc2)C2CC2)CC1)C(N)=O | > 10 |

Tested on: not listed separately
Test: Metabolic stability in rat liver microsome assessed as compound remaining after 30 mins
Assay type: ADME
Details: liver microsomes, read-out: Stability

| Compound | remaining at 0.5 h [%] |
| --- | --- |
| C[C@@](O)(c1ccc(C(=O)N(C2CC2)[C@H]2CC[C@@H](CCC(N)=O)CC2)cc1)C(F)(F)F | 72 |
| C[C@@](O)(c1ccc(C(=O)N(C2CC2)[C@H]2CC[C@@H](CC#N)CC2)cc1)C(F)(F)F | 5 |
| C[C@](O)(c1ccc(C(=O)N(C2CC2)C2CCN(CC3(C(N)=O)CC3)CC2)cc1)C(F)(F)F | 86 |
| CC(C)(C[C@H]1CC[C@H](N(C(=O)c2ccc([C@](C)(O)C(F)(F)F)cc2)C2CC2)CC1)C(N)=O | > 90 |

Next, values leading:

| remaining at 0.5 h [%] | Compound |
| --- | --- |
| > 90 | C[C@](O)(c1ccc(C(=O)N(C2CC2)[C@H]2CC[C@H](CC3(C#N)CC3)CC2)cc1)C(F)(F)F |
| < 5 | C[C@](O)(c1ccc(C(=O)N(C2CC2)[C@H]2CC[C@@H](CCC#N)CC2)cc1)C(F)(F)F |

Tested on: not listed separately
Test: Oral bioavailability in rat at 2.0 mg/kg
Assay type: ADME, organism-based
Details: in vivo
Procedure, shortened: as §1

| bioavailability [%] | Compound |
| --- | --- |
| 69 | C[C@](O)(c1ccc(C(=O)N(C2CC2)C2CCN(CC3(C(N)=O)CC3)CC2)cc1)C(F)(F)F |
| 32 | CC(C)(C[C@H]1CC[C@H](N(C(=O)c2ccc([C@](C)(O)C(F)(F)F)cc2)C2CC2)CC1)C(N)=O |

Tested on: not listed separately
Test: Metabolic stability in rat hepatocyte assessed as compound remaining after 90 mins
Assay type: ADME, cell-based
Details: hepatocytes, read-out: Stability

| remaining at 1.5 h [%] | Compound |
| --- | --- |
| 69 | C[C@](O)(c1ccc(C(=O)N(C2CC2)C2CCN(CC3(C(N)=O)CC3)CC2)cc1)C(F)(F)F |
| 10 | CC(C)(C[C@H]1CC[C@H](N(C(=O)c2ccc([C@](C)(O)C(F)(F)F)cc2)C2CC2)CC1)C(N)=O |
